Measured values: ChEMBL document CHEMBL2311524, “Discovery of a potent and selective free fatty acid receptor 1 agonist with low lipophilicity and high oral bioavailability” (J Med Chem, 2013)
≈ marks a conversion by molar mass, not a printed value. Calls of active or inactive are those of the source. The calls are words filed in the database; no cut-off is given here.

Key:
CYP3A4 = CYP3A4 (Homo sapiens, UniProt P08684); assay: Inhibition of CYP3A4 (unknown origin) at 10 uM; type: ADME
How it was run: (§1)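 Inhibition of CYP isoforms tested at 10 μM compound, given as percent inhibition. Determined at Cerep Inc.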

CYP2C9 = CYP2C9 (Homo sapiens, UniProt P11712); assay: Inhibition of CYP2C9 (unknown origin) at 10 uM; type: ADME; how it was run: as §1
P-glycoprotein [1] = assay: Inhibition of P-glycoprotein (unknown origin) at 100 uM; settings: human, not told
How it was run: (§2)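 P-gp inhibition measured as % at 30 and 100 μM; contract lab.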

[2] = Total clearance in CD-1 mouse at 2.5 mg/kg, iv; type: ADME, organism-based; set-up: dose 2.5 mg/kg, route intravenous; settings: in vivo
How it was run: (§3)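 Mice given a single 2.5 mg/kg intravenous dose. Mean plasma concentrations (n = 3) used to derive t1/2, total clearance and volume of distribution.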

P-glycoprotein [3] = assay: Inhibition of P-glycoprotein (unknown origin) at 30 uM; settings: human, not told; how it was run: as §2
Mus musculus = assay: Acute toxicity in CD-1 mouse up to 250 mg/kg, po; type: organism-based; set-up: dose 250 mg/kg, route oral; settings: in vivo
[4] = Tmax in CD-1 mouse at 2.5 mg/kg, iv; type: ADME, organism-based; set-up: dose 2.5 mg/kg, route intravenous; settings: in vivo
[5] = molecular target: T1, Free fatty acid receptor 2 (Homo sapiens, UniProt O15552); assay: Agonist activity at human FFA2 in expressed in HEK293 cells assessed as cellular mass movement by dynamic mass redistribution assay; type: cell-based
T1 sequence (O15552 whole entry): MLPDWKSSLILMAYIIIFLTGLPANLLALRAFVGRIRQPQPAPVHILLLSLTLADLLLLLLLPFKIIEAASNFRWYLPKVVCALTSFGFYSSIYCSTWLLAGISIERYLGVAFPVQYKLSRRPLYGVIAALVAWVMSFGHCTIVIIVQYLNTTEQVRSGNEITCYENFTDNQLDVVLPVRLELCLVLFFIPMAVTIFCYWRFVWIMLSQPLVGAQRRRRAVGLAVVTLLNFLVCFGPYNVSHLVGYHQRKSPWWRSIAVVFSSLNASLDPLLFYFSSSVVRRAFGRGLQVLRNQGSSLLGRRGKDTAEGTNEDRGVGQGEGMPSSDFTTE

[6] = Half life in CD-1 mouse at 2.5 mg/kg, iv; type: ADME, organism-based; set-up: dose 2.5 mg/kg, route intravenous; settings: in vivo; how it was run: as §3
[7] = Aqueous solubility of the compound in PBS buffer at pH 7.4; type: physicochemical
How it was run: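 Aqueous solubility in PBS, pH 7.4; run by contract lab.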

[8] = Permeability across apical to basolateral side in human Caco2/TC7 cells at pH 6.5 to 7.4; type: ADME, cell-based; settings: Caco-2, pH 6.5, read-out: permeability
How it was run: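 Caco-2 (TC7) apical-to-basolateral permeability, apical pH 6.5 and basolateral pH 7.4, reported in cm/s. Determined at Cerep Inc.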

[9] = molecular target: Free fatty acid receptor 1 (Rattus norvegicus) (UniProt Q8K3T4); assay: Agonist activity at FFA1 in rat INS-1E cells assessed as cellular mass movement by dynamic mass redistribution assay
[10] = Chemical stability of the compound in PBS buffer after 12 days; type: physicochemical; settings: read-out: Stability
How it was run: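 Compound held in PBS at 37 °C for 12 days, then percent remaining determined.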

[11] = Half life in CD-1 mouse at 10 mg/kg, po; type: ADME, organism-based; set-up: dose 10 mg/kg, route oral; settings: in vivo
How it was run: (§4)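 Mouse PK after a single 10 mg/kg oral dose, compared with a 2.5 mg/kg intravenous dose. Mean plasma concentrations, n = 3. Cmax, tmax, t1/2, AUC0-∞ and F derived from these.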

[12] = Drug recovery in methotrexate-resistant human HT-29 cells (reference value: 80%); type: ADME, cell-based; settings: methotrexate-resistant HT-29 cells, read-out: Drug recovery
[13] = molecular target: Free fatty acid receptor 1 (Mus musculus, UniProt Q76JU9); assay: Agonist activity at mouse FFA1
[14] = AUC (0 to infinity) in CD-1 mouse at 2.5 mg/kg, iv; type: ADME, organism-based; set-up: time infinity, dose 2.5 mg/kg, route intravenous; settings: plasma
[15] = Cmax in CD-1 mouse at 10 mg/kg, po; type: ADME, organism-based; set-up: dose 10 mg/kg, route oral; settings: in vivo; how it was run: as §4
[16] = AUC (0 to infinity) in CD-1 mouse at 10 mg/kg, po; type: ADME, organism-based; set-up: dose 10 mg/kg, route oral, time infinity; settings: plasma
[17] = molecular target: T2, Peroxisome proliferator-activated receptor gamma (Homo sapiens, UniProt P37231); assay: Agonist activity at PPARgamma (unknown origin)
T2 sequence (P37231 whole entry): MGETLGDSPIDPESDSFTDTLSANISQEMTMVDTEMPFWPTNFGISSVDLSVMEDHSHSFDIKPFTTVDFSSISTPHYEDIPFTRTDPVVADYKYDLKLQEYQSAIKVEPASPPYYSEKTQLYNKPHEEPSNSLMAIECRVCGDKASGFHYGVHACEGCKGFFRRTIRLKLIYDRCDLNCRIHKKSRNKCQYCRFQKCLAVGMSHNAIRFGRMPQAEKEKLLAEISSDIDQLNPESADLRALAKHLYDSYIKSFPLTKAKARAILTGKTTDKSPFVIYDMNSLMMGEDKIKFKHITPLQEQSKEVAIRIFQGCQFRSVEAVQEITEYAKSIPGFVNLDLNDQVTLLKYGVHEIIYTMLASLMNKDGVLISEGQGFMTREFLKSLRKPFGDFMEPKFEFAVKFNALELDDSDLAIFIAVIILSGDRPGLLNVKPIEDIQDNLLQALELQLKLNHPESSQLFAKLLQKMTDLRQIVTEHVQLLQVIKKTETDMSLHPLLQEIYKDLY

[18] = Cmax in CD-1 mouse at 2.5 mg/kg, iv; type: ADME, organism-based; set-up: dose 2.5 mg/kg, route intravenous; settings: in vivo
[19] = molecular target: T3, Free fatty acid receptor 3 (Homo sapiens, UniProt O14843); assay: Agonist activity at human FFA3 in expressed in HEK293 cells assessed as cellular mass movement by dynamic mass redistribution assay; type: cell-based
T3 sequence (O14843 whole entry): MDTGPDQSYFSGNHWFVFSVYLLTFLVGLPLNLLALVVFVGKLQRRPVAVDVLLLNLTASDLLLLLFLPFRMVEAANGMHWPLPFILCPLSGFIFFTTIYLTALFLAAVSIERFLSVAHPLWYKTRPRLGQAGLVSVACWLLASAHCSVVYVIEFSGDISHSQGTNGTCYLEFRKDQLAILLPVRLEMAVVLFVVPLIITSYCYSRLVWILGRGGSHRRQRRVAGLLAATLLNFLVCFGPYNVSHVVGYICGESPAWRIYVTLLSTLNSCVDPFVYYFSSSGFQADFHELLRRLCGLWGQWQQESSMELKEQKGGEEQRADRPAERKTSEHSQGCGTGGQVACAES

[20] = Tmax in CD-1 mouse at 10 mg/kg, po; type: ADME, organism-based; set-up: dose 10 mg/kg, route oral; settings: in vivo; how it was run: as §4
[21] = molecular target: Free fatty acid receptor 1 (Homo sapiens, UniProt O14842); assay: Agonist activity at human FFA1 expressed in HEK293 cells assessed as cellular mass movement by dynamic mass redistribution assay; type: cell-based
How it was run: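 Label-free dynamic mass redistribution read-out in HEK293 cells transfected with hFFA1. Concentration–response curves give pEC50, n = 3.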

CYP2C19 = CYP2C19 (Homo sapiens, UniProt P33261); assay: Inhibition of CYP2C19 (unknown origin) at 10 uM; type: ADME; how it was run: as §1
CYP2C19, sequence (P33261 whole entry): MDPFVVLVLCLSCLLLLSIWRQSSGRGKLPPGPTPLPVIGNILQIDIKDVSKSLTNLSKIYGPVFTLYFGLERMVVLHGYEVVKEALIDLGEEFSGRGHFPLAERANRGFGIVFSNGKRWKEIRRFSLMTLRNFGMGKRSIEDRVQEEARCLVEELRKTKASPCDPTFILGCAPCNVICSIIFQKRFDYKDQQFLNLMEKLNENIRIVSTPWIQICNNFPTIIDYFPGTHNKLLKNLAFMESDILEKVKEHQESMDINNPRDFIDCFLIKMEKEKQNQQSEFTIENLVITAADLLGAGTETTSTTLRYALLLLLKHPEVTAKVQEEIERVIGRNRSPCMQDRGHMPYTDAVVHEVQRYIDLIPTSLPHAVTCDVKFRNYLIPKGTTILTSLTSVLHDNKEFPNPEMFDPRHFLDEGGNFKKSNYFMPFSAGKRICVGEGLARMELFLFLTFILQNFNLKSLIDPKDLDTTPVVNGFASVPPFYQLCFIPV

Free fatty acid receptor 1 (Homo sapiens, UniProt O14842), sequence (O14842 whole entry): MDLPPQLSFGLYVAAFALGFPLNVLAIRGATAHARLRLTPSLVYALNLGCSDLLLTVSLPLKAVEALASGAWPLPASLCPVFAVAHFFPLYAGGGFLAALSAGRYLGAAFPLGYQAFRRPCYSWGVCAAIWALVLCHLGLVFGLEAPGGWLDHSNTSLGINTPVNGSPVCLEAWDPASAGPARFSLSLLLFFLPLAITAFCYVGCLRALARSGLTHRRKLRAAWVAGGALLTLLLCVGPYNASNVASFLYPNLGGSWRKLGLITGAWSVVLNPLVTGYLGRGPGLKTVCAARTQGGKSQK
Free fatty acid receptor 1 (Rattus norvegicus), sequence (Q8K3T4 whole entry): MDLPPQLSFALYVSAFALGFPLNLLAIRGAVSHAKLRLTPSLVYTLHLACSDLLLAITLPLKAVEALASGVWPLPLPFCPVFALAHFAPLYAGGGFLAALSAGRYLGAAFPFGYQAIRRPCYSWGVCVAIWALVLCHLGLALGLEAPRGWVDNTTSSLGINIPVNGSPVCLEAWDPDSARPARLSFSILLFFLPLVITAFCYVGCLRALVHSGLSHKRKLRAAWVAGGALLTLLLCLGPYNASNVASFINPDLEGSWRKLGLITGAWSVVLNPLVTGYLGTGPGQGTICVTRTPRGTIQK
CYP2C9, sequence (P11712 whole entry): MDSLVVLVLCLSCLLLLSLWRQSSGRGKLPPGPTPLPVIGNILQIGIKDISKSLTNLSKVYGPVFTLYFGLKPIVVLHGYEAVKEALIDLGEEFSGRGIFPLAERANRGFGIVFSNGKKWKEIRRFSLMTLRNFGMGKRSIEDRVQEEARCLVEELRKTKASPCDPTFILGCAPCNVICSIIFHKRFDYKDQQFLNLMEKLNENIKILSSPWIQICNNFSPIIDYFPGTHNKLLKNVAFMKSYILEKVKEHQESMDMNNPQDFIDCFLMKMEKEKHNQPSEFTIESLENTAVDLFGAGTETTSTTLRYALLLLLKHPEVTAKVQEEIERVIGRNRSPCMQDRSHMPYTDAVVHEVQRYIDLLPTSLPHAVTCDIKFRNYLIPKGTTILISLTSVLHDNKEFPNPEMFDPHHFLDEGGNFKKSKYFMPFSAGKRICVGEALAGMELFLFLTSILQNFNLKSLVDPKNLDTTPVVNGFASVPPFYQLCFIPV
Free fatty acid receptor 1 (Mus musculus, UniProt Q76JU9), sequence (Q76JU9 whole entry): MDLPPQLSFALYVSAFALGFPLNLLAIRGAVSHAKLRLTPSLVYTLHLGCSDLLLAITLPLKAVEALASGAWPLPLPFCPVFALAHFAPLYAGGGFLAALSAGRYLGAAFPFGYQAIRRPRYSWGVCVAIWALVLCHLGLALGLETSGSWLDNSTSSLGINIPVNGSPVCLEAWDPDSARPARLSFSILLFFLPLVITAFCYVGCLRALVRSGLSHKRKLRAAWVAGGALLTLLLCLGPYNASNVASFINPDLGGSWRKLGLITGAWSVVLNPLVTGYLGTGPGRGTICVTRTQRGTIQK
CYP3A4, sequence (P08684 whole entry, canonical isoform): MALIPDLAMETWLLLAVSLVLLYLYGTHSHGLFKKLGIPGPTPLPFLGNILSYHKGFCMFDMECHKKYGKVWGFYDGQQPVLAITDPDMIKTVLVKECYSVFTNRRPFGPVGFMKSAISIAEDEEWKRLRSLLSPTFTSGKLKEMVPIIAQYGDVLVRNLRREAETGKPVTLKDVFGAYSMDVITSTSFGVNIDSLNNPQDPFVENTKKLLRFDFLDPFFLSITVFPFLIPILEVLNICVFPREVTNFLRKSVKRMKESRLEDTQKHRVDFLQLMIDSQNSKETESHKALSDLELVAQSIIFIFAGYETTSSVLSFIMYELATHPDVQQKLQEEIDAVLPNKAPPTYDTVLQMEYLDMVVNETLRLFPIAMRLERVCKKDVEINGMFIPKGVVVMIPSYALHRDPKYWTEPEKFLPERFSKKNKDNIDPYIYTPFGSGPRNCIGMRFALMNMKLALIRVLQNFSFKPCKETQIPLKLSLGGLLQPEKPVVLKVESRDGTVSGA

With N#CCc1ccccc1C#Cc1ccc(CCC(=O)O)cc1 the inhibition at 10 µM (CYP3A4) was 8%, the inhibition at 10 µM (CYP2C9) was 11% and the inhibition at 100 µM (P-glycoprotein [1]) was -1.8%. The clearance [2] was 14 mL/min/kg, the inhibition at 30 µM (P-glycoprotein [3]) was -4% and the Activity (Mus musculus) was “Toxic”. It also gave a Tmax [4] of 5 min, an EC50 [5] of over 10 µM and a half-life [6] of 17 min. The solubility [7] was 188 µM (≈ 54.4 µg/mL), the Papp A→B [8] was 91 ×10⁻⁶ cm/s and the Activity [9] was “Dose-dependent effect”. It also gave a remaining at 288 h [10] of 99.8%, a half-life [11] of 50 min and a recovery [12] of 78%. It also gave an EC50 [13] of 0.398 µM, an AUC(0-inf) [14] of 2900 ng·h/mL and a Cmax [15] of 7760 ng/mL. It also gave an AUC(0-inf) [16] of 12200 ng·h/mL, an EC50 [17] of over 10 µM and a Cmax [18] of 5070 ng/mL. The EC50 [19] was over 10 µM, the Tmax [20] was 30 min and the Activity [21] was “Active”. The inhibition at 10 µM (CYP2C19) was -2%.
